# What was measured:
# [1] = biological target: T1, Stimulator of interferon genes protein (Homo sapiens, UniProt Q86WV6); experiment: Activation of human STING (139 to 379 residues) expressed in THP1-Blue ISG cells at 10 uM incubated for 24 hrs by quanti-blue SEAP reporter gene assay relative to control; type: cell-based; details: filed as activator
# Summary of the method: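 THP1-Blue-ISG cells (1 × 10⁵/well) treated for 24 h; single-concentration screen at 10 μM. SEAP ISG reporter in 20 μL supernatant read with QUANTI-Blue at 650 nm. Activation given as fold over control, averaging at least two experiments.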
# [2] = biological target: T2, Stimulator of interferon genes protein (Mus musculus) (UniProt Q3TBT3); experiment: Activation of mouse STING expressed in RAW-Lucia ISG cells at 50 uM incubated for 24 hrs by quanti-blue SEAP reporter gene assay relative to control; type: cell-based; details: filed as activator
# T2 sequence (whole entry): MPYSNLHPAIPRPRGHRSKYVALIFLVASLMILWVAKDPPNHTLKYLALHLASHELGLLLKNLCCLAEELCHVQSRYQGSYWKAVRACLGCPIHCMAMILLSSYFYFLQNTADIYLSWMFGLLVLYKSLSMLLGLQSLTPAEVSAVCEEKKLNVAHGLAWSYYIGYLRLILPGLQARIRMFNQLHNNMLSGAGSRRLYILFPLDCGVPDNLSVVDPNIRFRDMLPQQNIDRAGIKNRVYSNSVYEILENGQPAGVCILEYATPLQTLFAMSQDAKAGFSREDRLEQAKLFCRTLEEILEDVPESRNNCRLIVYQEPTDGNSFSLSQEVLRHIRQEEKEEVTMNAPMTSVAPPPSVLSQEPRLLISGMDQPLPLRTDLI
# [3] = biological target: T2, Stimulator of interferon genes protein (Mus musculus); experiment: Activation of mouse STING expressed in RAW-Lucia ISG cells at 50 uM incubated for 24 hrs by QUANTI-Luc luciferase reporter gene assay relative to control; details: filed as activator
# [4] = biological target: T1, Stimulator of interferon genes protein; experiment: Activation of human STING expressed in THP1-Dual cells incubated for 24 hrs by secreted luciferase reporter gene assay
# [5] = biological target: T3, Stimulator of interferon genes protein (Mus musculus, UniProt Q3TBT3); experiment: Activation of mouse STING expressed in RAW-Lucia ISG cells incubated for 24 hrs by secreted luciferase reporter gene assay
# T3 sequence (Q3TBT3 whole entry): T2 sequence (whole entry)
# [6] = Solubility of the compound; type: physicochemical
# [7] = biological target: Voltage-gated inwardly rectifying potassium channel KCNH2 (Homo sapiens, UniProt Q12809); experiment: Inhibition of human ERG
# [8] = Half life in rat at 1 mg/kg, iv; type: ADME, organism-based; details: in vivo
# [9] = AUClast in rat at 1 mg/kg, iv; type: ADME, organism-based; design: time 0 - last, route intravenous, dose 1 mg/kg; details: in vivo
# [10] = Observed AUCinfinity in rat at 1 mg/kg, iv; type: ADME, organism-based; design: time infinity, route intravenous, dose 1 mg/kg; details: in vivo
# [11] = Observed clearance in rat at 1 mg/kg, iv; type: ADME, organism-based; details: in vivo
# [12] = Observed MRT infinity in rat at 1 mg/kg, iv; type: ADME, organism-based; details: in vivo
# [13] = Observed volume of distribution at steady state in rat at 1 mg/kg, iv; type: ADME, organism-based; details: in vivo, read-out: Vdss
# T1 sequence (Q86WV6 whole entry, the tested form may be a part): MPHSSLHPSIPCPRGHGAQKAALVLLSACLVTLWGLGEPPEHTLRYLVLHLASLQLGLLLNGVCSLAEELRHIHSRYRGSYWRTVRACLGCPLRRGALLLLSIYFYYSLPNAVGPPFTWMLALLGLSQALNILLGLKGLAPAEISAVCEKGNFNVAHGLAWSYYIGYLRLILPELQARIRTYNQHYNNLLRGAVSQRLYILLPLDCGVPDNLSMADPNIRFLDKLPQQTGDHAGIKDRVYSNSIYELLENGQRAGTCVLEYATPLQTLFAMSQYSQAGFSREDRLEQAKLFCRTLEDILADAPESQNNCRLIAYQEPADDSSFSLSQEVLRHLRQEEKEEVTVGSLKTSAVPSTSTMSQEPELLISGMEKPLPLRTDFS
# Chain of Voltage-gated inwardly rectifying potassium channel KCNH2 (Q12809 whole entry): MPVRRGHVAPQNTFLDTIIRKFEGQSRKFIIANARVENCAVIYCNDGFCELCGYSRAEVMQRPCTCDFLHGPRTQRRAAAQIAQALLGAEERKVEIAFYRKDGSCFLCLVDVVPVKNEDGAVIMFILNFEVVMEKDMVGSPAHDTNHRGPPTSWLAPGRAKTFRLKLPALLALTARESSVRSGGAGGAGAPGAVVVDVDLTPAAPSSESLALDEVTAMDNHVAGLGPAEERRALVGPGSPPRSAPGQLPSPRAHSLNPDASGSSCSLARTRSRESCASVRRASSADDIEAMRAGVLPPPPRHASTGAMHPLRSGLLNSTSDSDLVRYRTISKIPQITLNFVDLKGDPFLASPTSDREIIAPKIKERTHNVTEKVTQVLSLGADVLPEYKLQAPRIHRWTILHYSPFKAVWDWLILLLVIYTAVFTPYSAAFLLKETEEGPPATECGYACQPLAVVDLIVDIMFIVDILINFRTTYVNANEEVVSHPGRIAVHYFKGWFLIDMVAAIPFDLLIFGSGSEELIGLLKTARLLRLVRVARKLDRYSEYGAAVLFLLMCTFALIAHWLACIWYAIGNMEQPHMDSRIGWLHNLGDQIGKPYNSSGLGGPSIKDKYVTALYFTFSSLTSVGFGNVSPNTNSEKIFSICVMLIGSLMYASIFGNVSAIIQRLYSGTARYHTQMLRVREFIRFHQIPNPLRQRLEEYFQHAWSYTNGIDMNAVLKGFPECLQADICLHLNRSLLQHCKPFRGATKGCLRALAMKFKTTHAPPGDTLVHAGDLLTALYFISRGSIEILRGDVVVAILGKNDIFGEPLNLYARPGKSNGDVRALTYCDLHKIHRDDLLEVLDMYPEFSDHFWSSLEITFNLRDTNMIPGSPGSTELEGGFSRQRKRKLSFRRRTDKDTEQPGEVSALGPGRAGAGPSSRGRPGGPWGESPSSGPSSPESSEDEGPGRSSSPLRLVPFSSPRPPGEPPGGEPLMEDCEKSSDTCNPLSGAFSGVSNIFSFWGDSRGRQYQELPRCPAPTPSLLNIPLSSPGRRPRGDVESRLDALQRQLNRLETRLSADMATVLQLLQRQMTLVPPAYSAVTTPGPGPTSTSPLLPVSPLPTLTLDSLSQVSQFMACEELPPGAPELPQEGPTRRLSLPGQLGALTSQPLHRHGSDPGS
fold change (FC) [1],fold change (FC) [2],fold change (FC) [3],EC50 [4],EC50 [5],Compound,other results
17.2,–,1.16,–,–,CCn1nc(C)cc1C(=O)/N=c1\[nH]c2cc(-c3cn(CCOCCOC)nn3)cc(OC)c2n1C/C=C/Cn1/c(=N/C(=O)c2cc(C)nn2CC)[nH]c2cc(C(N)=O)cc(OCCCN3CCOCC3)c21,–
16.7,–,0.96,2.66 µM,> 50 µM,CCn1nc(C)cc1C(=O)/N=c1\[nH]c2cc(-c3ncn[nH]3)cc(OC)c2n1C/C=C/Cn1/c(=N/C(=O)c2cc(C)nn2CC)[nH]c2cc(C(N)=O)cc(OCCCO)c21,–
13.4,–,1.07,1.02 µM,> 50 µM,CCn1nc(C)cc1C(=O)/N=c1\[nH]c2cc(C(N)=O)cc(OC)c2n1C/C=C/Cn1/c(=N/C(=O)c2cc(C)nn2CC)[nH]c2cc(C#N)cc(OCCCN3CCOCC3)c21,–
4.9,–,1.18,–,–,CCn1nc(C)cc1C(=O)/N=c1\[nH]c2cc(-c3ncn[nH]3)cc(OC)c2n1C/C=C/Cn1/c(=N/C(=O)c2cc(C)nn2CC)[nH]c2cc(-c3ncn[nH]3)cc(OCCCN3CCOCC3)c21,–
17.5,–,1.42,3.28 µM,> 50 µM,CCn1nc(C)cc1C(=O)/N=c1\[nH]c2cc(-c3ncc[nH]3)cc(OC)c2n1C/C=C/Cn1/c(=N/C(=O)c2cc(C)nn2CC)[nH]c2cc(C(N)=O)cc(OCCCN3CCOCC3)c21,–
18.8,–,0.92,2.55 µM,> 50 µM,CCn1nc(C)cc1C(=O)/N=c1\[nH]c2cc(-c3nc(C)n[nH]3)cc(OC)c2n1C/C=C/Cn1/c(=N/C(=O)c2cc(C)nn2CC)[nH]c2cc(C(N)=O)cc(OCCCN3CCOCC3)c21,–
17,–,2.17,0.33 µM,> 50 µM,CCn1nc(C)cc1C(=O)/N=c1\[nH]c2cc(C(N)=O)cc(OC)c2n1C/C=C/Cn1/c(=N/C(=O)c2cc(C)nn2CC)[nH]c2cc(-c3ncn[nH]3)cc(OCCCN3CCOCC3)c21,–
1.14,0.59,–,–,–,CCn1nc(C)cc1C(=O)/N=c1\[nH]c2cc(-c3ncn[nH]3)cc(OC)c2n1[C@H]1CC[C@@H](n2/c(=N/C(=O)c3cc(C)nn3CC)[nH]c3cc(C(N)=O)cc(OCCCN4CCOCC4)c32)CC1,–
3.86,–,0.48,> 50 µM,> 50 µM,CCn1nc(C)cc1C(=O)/N=c1\[nH]c2cc(-c3ncn[nH]3)cc(OC)c2n1[C@H]1CC[C@H](n2/c(=N/C(=O)c3cc(C)nn3CC)[nH]c3cc(C(N)=O)cc(OCCCN4CCOCC4)c32)CC1,–
11.1,–,1.34,26 µM,> 50 µM,CCn1nc(C)cc1C(=O)/N=c1\[nH]c2cc(-c3ncn[nH]3)cc(OC)c2n1C/C=C/Cn1/c(=N/C(=O)c2cc(C)nn2CC)[nH]c2cc(C#N)cc(OCCCN3CCOCC3)c21,–
1.28,1.2,–,–,–,CCn1nc(C)cc1C(=O)/N=c1\[nH]c2cc(-c3ncn[nH]3)cc(OC)c2n1CCCCn1/c(=N/C(=O)c2cc(C)nn2CC)[nH]c2cc(C(N)=O)cc(OCCCN3CCOCC3)c21,–
18.3,–,0.99,1.54 µM,> 50 µM,CCn1nc(C)cc1C(=O)/N=c1\[nH]c2cc(C3=NCCO3)cc(OC)c2n1C/C=C/Cn1/c(=N/C(=O)c2cc(C)nn2CC)[nH]c2cc(C(N)=O)cc(OCCCN3CCOCC3)c21,–
17.3,–,1.18,0.79 µM,> 50 µM,CCn1nc(C)cc1C(=O)/N=c1\[nH]c2cc(C(N)=O)cc(OC)c2n1C/C=C/Cn1/c(=N/C(=O)c2cc(C)nn2CC)[nH]c2cc(-c3ncc[nH]3)cc(OCCCN3CCOCC3)c21,–

# The remaining lines, values behind:
Compound,fold change (FC) [1],fold change (FC) [2],fold change (FC) [3],EC50 [4],EC50 [5],other results
CCn1nc(C)cc1C(=O)/N=c1\[nH]c2cc(-c3ncn[nH]3)cc(OC)c2n1C/C=C/Cn1/c(=N/C(=O)c2cc(C)nn2CC)[nH]c2cc(C(N)=O)c3c(c21)OCCO3,1.58,1.1,–,–,–,–
CCn1nc(C)cc1CCc1nc2cc(C(N)=O)cc(OC)c2n1C/C=C/Cn1c(CCc2cc(C)nn2CC)nc2cc(C(N)=O)cc(OCCCN3CCOCC3)c21,0.95,–,0.9,–,–,–
CCn1nc(C)cc1C(=O)/N=c1\[nH]c2cc(-c3ncn[nH]3)cc(OC)c2n1C/C=C/Cn1/c(=N/C(=O)c2cc(C)nn2CC)[nH]c2cc(C(N)=O)cc(OCCCN3CCOCC3)c21.Cl.Cl.Cl,–,–,–,–,–,solubility [6]: 71.3 mg/mL; IC50 [7]: > 40 µM
COC(=O)CCC(=O)c1nc2cc(C(N)=O)cc(OC)c2n1C/C=C/Cn1c(C(=O)CCC(=O)OC)nc2cc(C(N)=O)cc(OCCCN3CCOCC3)c21,6.16,–,1.01,29.1 µM,> 50 µM,–
CCn1nc(C)cc1/C=C/c1nc2cc(C(N)=O)cc(OC)c2n1C/C=C/Cn1c(/C=C/c2cc(C)nn2CC)nc2cc(C(N)=O)cc(OCCCN3CCOCC3)c21,0.98,–,0.96,–,–,–
CCn1nc(C)cc1C(=O)Nc1nc2cc(C(N)=O)cc(OC)c2n1C/C=C/Cn1c(NC(=O)c2cc(C)nn2CC)nc2cc(C(N)=O)cc(OCCCN3CCOCC3)c21 [listing 1 of 2 here],–,–,–,–,–,IC50 [7]: > 40 µM
CCn1nc(C)cc1C(=O)/N=c1\[nH]c2cc(C(N)=O)cc(OC)c2n1C/C=C/Cn1c(C(=O)CCC(=O)O)nc2cc(C(N)=O)cc(OCCCN3CCOCC3)c21,0.86,0.93,–,–,–,–
CCn1nc(C)cc1C(=O)/N=c1\[nH]c2cc(-c3ncn[nH]3)cc(OC)c2n1C/C=C/Cn1/c(=N/C(=O)c2cc(C)nn2CC)[nH]c2cc(C(N)=O)c3ccoc3c21,17,1.14,–,–,–,–
COc1cc(C(N)=O)cc2nc(C(=O)CCC(=O)O)n(C/C=C/Cn3c(C(=O)CCC(=O)O)nc4cc(C(N)=O)cc(OCCCN5CCOCC5)c43)c12,9,1.4,–,–,–,–
CCn1nc(C)cc1C(=O)Nc1nc2cc(C(N)=O)cc(OC)c2n1C/C=C/Cn1c(NC(=O)c2cc(C)nn2CC)nc2cc(C(N)=O)cc(OCCCN3CCOCC3)c21 [listing 2 of 2 here],–,–,–,–,–,half-life [8]: 68.4 min; AUC(0-t) [9]: 657 ng·h/mL; AUC(0-inf) [10]: 666 ng·h/mL; clearance [11]: 26 mL/min/kg; MRT inf [12]: 38 min; Vd [13]: 0.965 L/kg
CCn1nc(C)cc1C(=O)/N=c1\[nH]c2cc(C(N)=O)cc(OC)c2n1C/C=C/Cn1c(C(=O)CCC(=O)OC)nc2cc(C(N)=O)cc(OCCCN3CCOCC3)c21,0.83,0.9,–,–,–,–
CCn1nc(C)cc1C(=O)/N=c1\[nH]c2cc(C#N)cc(OC)c2n1C/C=C/Cn1/c(=N/C(=O)c2cc(C)nn2CC)[nH]c2cc(C#N)cc(OCCCN3CCOCC3)c21,7.9,1.16,–,> 50 µM,> 50 µM,–
CCn1nc(C)cc1C(=O)/N=c1\[nH]c2cc(-c3ncc[nH]3)cc(OC)c2n1C/C=C/Cn1/c(=N/C(=O)c2cc(C)nn2CC)[nH]c2cc(-c3ncc[nH]3)cc(OCCCN3CCOCC3)c21,1.22,–,1.21,–,–,–

# Reference: ChEMBL document CHEMBL4808161, “Structure-Activity Relationship Study of Amidobenzimidazole Analogues Leading to Potent and Systemically Administrable Stimulator of Interferon Gene (STING) Agonists” (J Med Chem, 2021)
